Data on 29 compounds can be found in ChEMBL document CHEMBL1821638, “Targeting the human malaria parasite Plasmodium falciparum: in vitro identification of a new antiplasmodial hit in 4-phenoxy-2-trichloromethylquinazoline series” (Eur J Med Chem, 2011).

The source made the active and inactive calls. No cut-off for these calls is given here.

Series [1] in a line: Cytotoxicity against human HepG2 cells after 72 hrs by MTT assay. Type of series: cell-based. The procedure, abridged:
(§1)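 HepG2 or HFF cells seeded in RPMI with 10% foetal bovine serum, L-glutamine and penicillin/streptomycin, 37 °C, 6% CO₂; after 24 h, medium with various compound concentrations added for 72 h. Wells checked microscopically for precipitate. MTT in serum-free medium 2 h at 37 °C, formazan dissolved in DMSO, absorbance at 570 nm (630 nm reference). Viability as percent of untreated control; doxorubicin reference.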

Series [2] in a line: Selectivity index, ratio of CC50 for human HepG2 cells to IC50 for chloroquine, pyrimethamine and proguanil-resistant Plasmodium falciparum W2. The format is functional.
Series [3] has as its system Plasmodium falciparum. The series is described as follows: Antiplasmodial activity against chloroquine, pyrimethamine and proguanil-resistant Plasmodium falciparum W2 infected in human A positive erythrocytes after 72 hrs by SYBR Green I assay. The following applies: W2, 72 h. Type of series: functional, organism-based.
Series [4] in a line: Cytotoxicity against human HFF cells after 72 hrs by MTT assay. Type of series: cell-based. The procedure, abridged:
as §1

In series [5] the test system is Salmonella typhimurium. Put plainly: Mutagenic activity in Salmonella Typhimurium TA98 assessed as number of spontaneous and drug-induced revertants at 25 to 125 nM after 48 hrs by Ames test. The format is toxicity, organism-based. Particulars: salmonella enterica subsp. enterica serovar typhimurium, 0.125 µM. The procedure, abridged:
(§2)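 Salmonella tester strains grown overnight in nutrient broth. Compound in DMSO added to 0.1 mL culture and preincubated 1 h at 37 °C with shaking, in duplicate. Mixed with 2 mL molten top agar and plated on Vogel-Bonner minimal agar. After 48 h at 37 °C, spontaneous and induced revertants per plate counted for each dose by laser colony counter, against negative controls.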

The test system of series [6] is Salmonella typhimurium. Put plainly: Mutagenic activity in Salmonella Typhimurium TA102 assessed as number of spontaneous and drug-induced revertants at 25 to 125 nM after 48 hrs by Ames test. The format is toxicity, organism-based. The following applies: salmonella enterica subsp. enterica serovar typhimurium, 0.125 µM. The procedure, abridged: as §2
Series [7] has as its system Salmonella typhimurium. Put plainly: Mutagenic activity in Salmonella Typhimurium TA97a assessed as number of spontaneous and drug-induced revertants at 25 to 125 nM after 48 hrs by Ames test. The format is toxicity, organism-based. The following applies: salmonella enterica subsp. enterica serovar typhimurium, 0.125 µM. In a few lines: as §2
For series [8], the system named is Salmonella typhimurium. Put plainly: Mutagenic activity in Salmonella Typhimurium TA100 assessed as number of spontaneous and drug-induced revertants at 25 to 125 nM after 48 hrs by Ames test. Type of series: toxicity, organism-based. The following applies: salmonella enterica subsp. enterica serovar typhimurium, 0.125 µM. The procedure, abridged: as §2
Series [9] is described as follows: Solubility of the compound. The format is physicochemical.
The subject of series [10] is Plasmodium falciparum. Put plainly: Antiplasmodial activity against chloroquine, pyrimethamine and proguanil-resistant Plasmodium falciparum W2 infected in human A positive erythrocytes at > 50 uM after 72 hrs by SYBR Green I assay. The format is functional, organism-based. In a few lines: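 W2 strain kept in continuous culture in A+ human erythrocytes at 2.5% hematocrit. Medium was RPMI 1640 with 25 mM HEPES, 25 mM NaHCO3 and 10% A+ human serum, at 37 °C under 5% O2/5% CO2/90% N2, parasitaemia 1–6%. Drug exposure 72 h. Lysis buffer with SYBR Green I, saponin and Triton X-100, 15 min at 37 °C. Fluorescence read at ex 497/em 520 nm. IC50 by non-linear regression, mean of three independent experiments.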

Series [11] has as its system Toxoplasma gondii. The series is described as follows: Antiparasitic activity against Toxoplasma gondii PRU tachyzoites harboring beta-Gal gene infected in human HFF cells after 72 hrs by microtiter plate based assay. Type of series: functional, cell-based. The procedure, abridged: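 T. gondii PRU-b-Gal tachyzoites kept by serial passage in confluent human foreskin fibroblast (HFF) monolayers. Compounds in DMSO (final <0.5% v/v) added at various concentrations in triplicate. Controls: DMSO-treated, pyrimethamine, and uninfected drug-free monolayers. Incubated 72 h at 37 °C, 6% CO2. Read by colorimetric microtiter assay.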

Series [12] relates to HepG2. Put plainly: Cytotoxicity against human HepG2 cells at > 125 uM after 72 hrs by MTT assay. The format is cell-based. Particulars: hepg2, 72 h. In a few lines:
as §1

In the case of `FC(F)(F)c1nc(Oc2ccc(Cl)cc2)c2ccccc2n1`, the CC50 at 72 h in [1] was found to be 72 µM. Moreover, the “Ratio CC50/IC50” value in [2] is 1.1. Moreover, the IC50 in series [3] was 68 µM.
With `Clc1cccc(Oc2nc(C(Cl)(Cl)Cl)nc3ccccc23)c1`, in series [1], half-maximal cytotoxicity (CC50 at 72 h) was put at 26.1 µM. Moreover, the “Ratio CC50/IC50” value in series [2] is given as 10.9. The compound further gave an IC50 in [3] of 2.4 µM.
Taken in the same sequence, the figures for `FC(F)(F)c1cccc(Oc2nc(C(Cl)(Cl)Cl)nc3ccccc23)c1` were 25.1 µM, 10.9 and 2.3 µM.
Taken in the same sequence, the figures for `O=[N+]([O-])c1cccc(Oc2nc(C(Cl)(Cl)Cl)nc3ccccc23)c1` were 36.3 µM, 12.1 and 3 µM.
Turning to `CCN(CC)CCCC(C)Nc1ccnc2cc(Cl)ccc12` (centres undefined) [CHLOROQUINE], in [1], the CC50 at 72 h is […].
As for `Cc1ccccc1Oc1nc(C(Cl)(Cl)Cl)nc2ccccc12`, the CC50 at 72 h in series [1] came to 25.1 µM. In series [2], the “Ratio CC50/IC50” value was found to be 4.6. For the same compound, the IC50 in series [3] is 5.5 µM.
Take `FC(F)(F)c1ccccc1Oc1nc(C(Cl)(Cl)Cl)nc2ccccc12`: it took 34.9 µM to reach half-maximal cytotoxicity in [1] (CC50 at 72 h). Besides, the “Ratio CC50/IC50” value in [2] worked out at 10.6. Besides, in series [3], half-maximal inhibition (IC50) required 3.3 µM.
Taken in the same sequence, the figures for `Clc1ccccc1Oc1nc(C(Cl)(Cl)Cl)nc2ccccc12` were 33.6 µM, 7.6 and 4.4 µM.
`COc1ccccc1Oc1nc(C(Cl)(Cl)Cl)nc2ccccc12` yielded a CC50 at 72 h in [1] of 6.7 µM. In addition, the “Ratio CC50/IC50” value in [2] worked out at 1.1. Moreover, the IC50 in series [3] turned out to be 6 µM.
Regarding `COc1cccc2c1C(=O)c1c(O)c3c(c(O)c1C2=O)C[C@@](O)(C(=O)CO)C[C@@H]3O[C@H]1C[C@H](N)[C@H](O)[C@H](C)O1` [DOXORUBICIN], the figures for the cytotoxic concentration (CC50) at 72 h in series [4] and in [1] were 0.03 µM and 0.2 µM, respectively. The Activity result in series [5], in [6], in series [7] and in [8] was “Toxic” each time.
In the case of `ClC(Cl)(Cl)c1nc(Oc2cccc3ccccc23)c2ccccc2n1`, the CC50 at 72 h in series [1] worked out at 2.4 µM. Further, the “Ratio CC50/IC50” value in [2] was found to be 0.6. Moreover, the IC50 in series [3] was 3.9 µM.
Turning to `O=[N+]([O-])c1ccc(Oc2nc(C(Cl)(Cl)Cl)nc3ccccc23)cc1`, the solubility entry in series [9] is on record as “Insoluble”. The CC50 at 72 h in series [1] is > 16 µM. The “Ratio CC50/IC50” value in series [2] was >4.6. Further, in series [3], the IC50 is 3.5 µM.
The compound `ClC(Cl)(Cl)c1nc(Oc2ccc3ccccc3c2)c2ccccc2n1` yielded a CC50 at 72 h in series [1] of 3.6 µM. The “Ratio CC50/IC50” value in series [2] is listed as 1.6. The IC50 in series [3] amounted to 2.3 µM.
In the same order, the values of `COc1cccc(Oc2nc(C(Cl)(Cl)Cl)nc3ccccc23)c1` are 0.6 µM, 0.3 and 1.9 µM.
On to `Oc1nc(C(Cl)(Cl)Cl)nc2ccccc12`, for which it took 21 µM to reach half-maximal cytotoxicity in series [1] (CC50 at 72 h). Moreover, the “Ratio CC50/IC50” value in series [2] is reported as <0.42. Moreover, the outcome in series [10] was inactive.
For `Cc1nc(Oc2ccc(Cl)cc2)c2ccccc2n1`, it took 26 µM to reach half-maximal cytotoxicity in series [1] (CC50 at 72 h). For the same compound, in series [2], the “Ratio CC50/IC50” value amounted to 0.9. The compound also yielded an IC50 in [3] of 28 µM.
Taken in the same sequence, the figures for `Fc1cccc(Oc2nc(C(Cl)(Cl)Cl)nc3ccccc23)c1` were 41.7 µM, 18.1 and 2.3 µM.
In the same order, the values of `ClC(Cl)(Cl)c1nc(Oc2ccccc2)c2ccccc2n1` are 50 µM, 16 and 3.1 µM.
Regarding `O=[N+]([O-])c1ccccc1Oc1nc(C(Cl)(Cl)Cl)nc2ccccc12`, the solubility result in series [9] was “Insoluble”. The CC50 at 72 h in series [1] was > 8 µM. Also, the “Ratio CC50/IC50” value in series [2] is reported as >1.6. Further, in series [3], it took 4.9 µM to reach half-maximal inhibition (IC50).
`COc1ccc(Oc2nc(C(Cl)(Cl)Cl)nc3ccccc23)cc1` had a CC50 at 72 h in series [1] of 34.1 µM. The “Ratio CC50/IC50” value in [2] is on record as 11.8. Moreover, in series [3], the IC50 amounted to 2.9 µM.
`Cc1ccc(Oc2nc(C(Cl)(Cl)Cl)nc3ccccc23)cc1C`: in series [1], the CC50 at 72 h was determined as 29 µM. The “Ratio CC50/IC50” value in [2] turned out to be 8.8. The IC50 in series [3] turned out to be 3.3 µM.
Taken in the same sequence, the figures for `FC(F)(F)c1ccc(Oc2nc(C(Cl)(Cl)Cl)nc3ccccc23)cc1` were 29.6 µM, 16.4 and 1.8 µM.
As for `Fc1ccc(Oc2nc(C(Cl)(Cl)Cl)nc3ccccc23)cc1`, the CC50 at 72 h in [1] is 29.5 µM. In series [2], the “Ratio CC50/IC50” value amounted to 12.3. For the same compound, in series [3], the IC50 worked out at 2.4 µM.
In series [11], `CCc1nc(N)nc(N)c1-c1ccc(Cl)cc1` [PYRIMETHAMINE] had an IC50 of 1.1 µM. The CC50 at 72 h in [4] was > 50 µM; in series [1], 7.1 µM.
In [1], `C[C@H]1c2cccc(O)c2C(=O)C2=C(O)[C@]3(O)C(=O)C(C(N)=O)=C(O)[C@@H](N(C)C)[C@@H]3[C@@H](O)[C@@H]21.O` [DOXYCYCLINE] displayed a CC50 at 72 h of 20 µM. Also, the “Ratio CC50/IC50” value in [2] is 4.2. Further, in [3], the concentration for half-maximal inhibition (IC50) was determined as 4.8 µM.
In the same order, the values of `Cc1cccc(Oc2nc(C(Cl)(Cl)Cl)nc3ccccc23)c1` are 7.6 µM, 2.6 and 2.9 µM.
For `Clc1nc(C(Cl)(Cl)Cl)nc2ccccc12`, the “Ratio CC50/IC50” value in series [2] was >2.3. The Activity entry in [12] is reported as “Non-toxic”.
Turning to `Cc1ccc(Oc2nc(C(Cl)(Cl)Cl)nc3ccccc23)cc1`, it took 42.8 µM to reach half-maximal cytotoxicity in series [1] (CC50 at 72 h). Also, the “Ratio CC50/IC50” value in [2] was determined as 13.4. Moreover, 3.2 µM corresponded to half-maximal inhibition in [3] (IC50).
Taken in the same sequence, the figures for `Fc1ccccc1Oc1nc(C(Cl)(Cl)Cl)nc2ccccc12` were 38.3 µM, 7.7 and 5 µM.
